Experimental data gathered from unrelated publications.
Each line is one published result; the experiments were not run side by side. pIC50: −log10 of the molar value.
Cell line: MDA-MB-231
Observed: cell growth or viability

SMILES | technique | time | measurement | value
COc1cccc(NC(=S)N/N=C/c2cccc3cc4ccccc4nc23)c1 | MTT | 48 h | pIC50 | < 4.30
Cc1ccc(S(=O)(=O)n2cc(/C=N/NC(=O)Cc3cc(F)cc(F)c3)c3ccccc32)cc1 | MTT | 48 h | pIC50 | 4.49
Nc1ccn([C@@H]2O[C@H](CO)[C@@H](O)C2(F)F)c(=O)n1 | MTT | 24 h | IC50 | 7.1 µg/mL
COc1cccc2c1C(=O)c1c(O)c3c(c(O)c1C2=O)C[C@@](O)(C(=O)CO)C[C@@H]3O[C@H]1C[C@H](N)[C@H](O)[C@H](C)O1 | MTT | 48 h | pIC50 | 6.70
O=C(Nc1ccc(Cl)cc1)Nc1ccc(Oc2nc3ccccc3n3cnnc23)cc1 | MTT | 24 h | pIC50 | < 4.17
COc1cccc2c1C(=O)c1c(O)c3c(c(O)c1C2=O)C[C@@](O)(C(=O)CO)C[C@@H]3O[C@H]1C[C@H](N)[C@H](O)[C@H](C)O1 | SRB |  | pIC50 | 6.74
Cc1ccc(S(=O)(=O)n2cc(/C=N/NC(=O)c3ccccc3)c3ccccc32)cc1 | MTT | 48 h | pIC50 | 4.62
COc1ccccc1/C=N/N=C1\C(=O)Nc2ccccc21 | MTT | 24 h | IC50 | 41.2 µg/mL
Cc1ccc(C(C)C)c(OC2=C(Cl)C(=O)c3ccccc3C2=O)c1 | MTT | 24 h | IC50 | 60 µg/mL
C[C@H]1[C@H](C)CC[C@]2(C)CC[C@]3(C)C(=CC(=O)[C@@H]4[C@@]5(C)CC[C@@H](O)[C@](C)(C(=O)NCc6cn(-c7ccc(Br)cc7)nn6)[C@@H]5CC[C@]43C)[C@H]12 | MTT | 24 h | pIC50 | 4.14
Fc1ccc(NC(=S)N/N=C/c2cccc3cc4ccccc4nc23)cc1 | MTT | 48 h | pIC50 | < 4.30
Cc1ccc(S(=O)(=O)n2cc(/C=N/NC(=O)c3ccco3)c3ccccc32)cc1 | MTT | 48 h | pIC50 | 4.53
C[C@H]1[C@H](C)CC[C@]2(C)CC[C@]3(C)C(=CC(=O)[C@@H]4[C@@]5(C)CC[C@@H](O)[C@](C)(C(=O)NCc6cn(-c7ccccc7)nn6)[C@@H]5CC[C@]43C)[C@H]12 | MTT | 24 h | pIC50 | 3.99
COc1cc([C@@H]2c3cc4c(cc3[C@@H](O[C@@H]3O[C@@H]5CO[C@@H](C)O[C@H]5[C@H](O)[C@H]3O)[C@H]3COC(=O)[C@H]23)OCO4)cc(OC)c1O | SRB | 72 h | pIC50 | 5.48
CCCc1cc2cc(-n3nc(C)c4c3CC(C)(C)CC4=O)cc(N3CCC(O)CC3)c2c(=O)[nH]1 | MTS |  | pIC50 | 5.42
O=c1[nH]cc(F)c(=O)[nH]1 | MTT | 48 h | pIC50 | 4.91
C[C@H]1[C@H](C)CC[C@]2(C)CC[C@]3(C)C(=CC(=O)[C@@H]4[C@@]5(C)CC[C@@H](O)[C@](C)(C(=O)NCc6cn(-c7ccccc7C(F)(F)F)nn6)[C@@H]5CC[C@]43C)[C@H]12 | MTT | 24 h | pIC50 | 4.16
Cc1ccc(S(=O)(=O)n2cc(/C=N/NC(=O)c3cccnc3)c3ccccc32)cc1 | MTT | 48 h | pIC50 | 4.74
